This note sets out measurements from PMC5935509 (Bioactive Materials, 2017).

The test relates to HeLa cells. The test can be described thus: Cytotoxicity measurement, CCK-8 cell viability assay. It counts as cell-based. Particulars: 24 h of incubation, mean, n = 4. The method, boiled down: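 HeLa cells seeded at 10⁴ cells/well. For the combination arm, anticancer drug was added first (final 1, 10 or 100 µM), then self-assembling peptide at final 16 or 26 µM, charge-matched between peptides. Peptide-alone wells received the same peptide levels. After 24 h, drug and peptide were removed and viability read by CCK-8 absorbance at 450 nm. Four replicates, mean ± SD.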

In the case of `COc1cccc2c1C(=O)c1c(O)c3c(c(O)c1C2=O)C[C@@](O)(C(=O)CO)C[C@@H]3O[C@H]1C[C@H](N)[C@H](O)[C@H](C)O1` [DOX, Doxorubicin], the cell viability is given as 70% (1 μM DOX, K10 16 μM or K6 26 μM) and 18% (100 μM DOX).
